# ERp5 inh: inhibitors of ERp5-driven insulin aggregation, primary screen, biochemical, turbidity, absorbance 650 nm, single point | Protein disulfide-isomerase A6 (Homo sapiens), Q15084 | 90 min | AID 651711, 2012 | inhibition, % at 9.99 µM | 350,000 compounds, 0.05% hits;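 active means mean replicate inhibition above about 25%, with every replicate also reaching it, limit read from the data, passing the limit was not always enough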
# PDI inh: inhibitors of human PDI, primary screen, biochemical, turbidity, single point, plate reader. Protein disulfide-isomerase (Homo sapiens), P07237. PDI insulin aggregation turbidity, A650, 90 min. inhibition, % at 10 µM. 350,000 compounds, 0.052% hits. AID 588391, 2011;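 active means mean inhibition across replicates of 30% or more, whatever share of single replicates reach that level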
# INS-1E GSIS act: GLuc luminescence reporter in INS-1E cells, primary screen for activators of glucose-dependent secretion of insulin | 370,000 compounds, 0.61% hits | AID 743287, 2014 | activation, % at 16.6 µM | INS-1E GLuc reporter insulin secretion, 2-3 h;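 active means lowest replicate activation of at least 40%, so every replicate reaches that level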;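 further: 0% = median of neutral control wells and 100% = median of IBMX positive control wells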
# SIRT5 inh: SIRT5 desuccinylase inhibitors, primary screen, biochemical, fluorescence imaging, single point, set 5 | NAD-dependent protein deacylase sirtuin-5, mitochondrial (Homo sapiens), Q9NXA8 | Purified SirT5, succinyl-peptide AMC, trypsin-coupled fluorescence | inhibition, % at 15 µM | 330,000 compounds, 1.1% hits | AID 652115, 2013; in the data active means inhibition above about 15%
# Target sequence (Q9NXA8 whole entry, looked up): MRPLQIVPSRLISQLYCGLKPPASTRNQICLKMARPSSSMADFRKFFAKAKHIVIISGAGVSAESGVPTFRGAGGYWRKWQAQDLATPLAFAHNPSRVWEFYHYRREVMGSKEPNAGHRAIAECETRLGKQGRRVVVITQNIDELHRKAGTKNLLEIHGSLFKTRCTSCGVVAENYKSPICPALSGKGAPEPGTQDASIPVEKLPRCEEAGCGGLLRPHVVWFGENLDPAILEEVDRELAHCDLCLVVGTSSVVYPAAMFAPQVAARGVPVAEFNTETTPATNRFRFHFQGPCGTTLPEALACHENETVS
# S100A4 inh HTS: inhibitors of S100A4-myosin IIA peptide binding, primary screen, biochemical, fluorescence polarization, TAMRA-MyoIIA peptide; AID 652163, 2013; inhibition, % at 10.7 µM; 360,000 compounds, 0.14% hits;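 active means mean inhibition of at least 70% across replicates, with every replicate also reaching that level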
# Target sequence (P26447 whole entry, looked up): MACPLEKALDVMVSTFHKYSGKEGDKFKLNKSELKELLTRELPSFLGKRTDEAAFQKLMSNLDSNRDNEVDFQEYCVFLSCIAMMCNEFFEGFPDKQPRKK
#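 Test system – S100A4 monomer (human) · Compound – single-point compound testing · Schedule – 5 min incubation before reading · Probe or stimulus – TAMRA-labelled myosin IIA heavy-chain peptide probe, 5 nM · Benchmarks – neutral control DMSO, positive control TFP · Medium – Calcium-containing HEPES buffer, pH 7.2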
# * = called active by the depositor; x = no result given. An excerpt weighted towards active compounds, which were near 1.5% of everything screened.
SMILES,ERp5 inh,PDI inh,INS-1E GSIS act,SIRT5 inh,S100A4 inh HTS
CC[C@H]1C/C=C\Cc2ccccc2[C@@H](C(=O)C[C@@H](O)CC(C)=O)OC1=O,-2,-6,-3,18*,-1
Cc1noc(C)c1S(=O)(=O)N(C)C[C@H]1OCCCC[C@@H](C)Oc2ccc(NC(=O)CCCCCC(=O)Nc3ccccc3N)cc2C(=O)N([C@@H](C)CO)C[C@@H]1C,0,x,-9,-7,0
O=C(c1ccncc1)N1CC(=O)N2[C@H](CO)[C@H](c3ccc(C#CCC4CCCC4)cc3)[C@H]2C1,x,x,-9,x,x
O=c1c(O[C@@H]2O[C@H](CO)C(O)C2O)c(-c2ccc(O)c(O)c2)oc2cc(O)cc(O)c12 (stereo partly drawn),x,41*,x,x,x
COc1ccc(NC(=O)Nc2ccc3c(c2)C(=O)N([C@@H](C)CO)C[C@H](C)[C@H](CN(C)Cc2ccc(C(=O)O)cc2)OCCCC[C@H](C)O3)cc1,5,x,6,2,7
CC(C)CCCCCCCCc1cccc(O)c1C(=O)O,-1,x,x,20*,-2
Cc1ccc(CN2C(=O)CCC2(C)c2nnnn2-c2c(C)cccc2C)cc1 (stereo not drawn),-7,x,-29,16*,-9
Cc1cc(C)n(CCC(=O)N2c3ccccc3CC2C)n1 (stereo not drawn),-4,-3,15,17*,5
COc1ccccc1C#Cc1ccc([C@@H]2[C@H]3CN(C(=O)C4CCC4)CCCCN3[C@H]2CO)cc1,-2,x,7,-2,10
C[C@H](CO)N1C[C@H](C)[C@@H](CN(C)C(=O)Nc2ccc(F)cc2)Oc2ccc(NS(=O)(=O)c3ccc(F)cc3)cc2CC1=O,-6,x,-6,1,1
COc1ccc(-c2noc(Cn3cc(S(=O)(=O)N4CCCC4)ccc3=O)n2)cc1,2,5,1,22*,-11
CCc1ccccc1NC(=O)CNC(=O)CNC(=O)c1cccs1,4,9,17,53*,-6
C[C@H]1CN([C@@H](C)CO)S(=O)(=O)c2ccc(/C=C/c3ccccc3)cc2O[C@H]1CN(C)C(=O)NC1CCCC1,-5,x,-7,19*,-7
C[C@@H]1CN([C@@H](C)CO)S(=O)(=O)c2ccc(/C=C/c3ccccc3)cc2O[C@H]1CN(C)C(=O)NC1CCCCC1,1,x,-15,22*,-9
On1ccccc1=S,7,8,87*,-2,0
COc1ccccc1S(=O)(=O)N1C[C@H](O)COC[C@H]2O[C@@H](CC(=O)O)CC[C@@H]21,36*,x,-1,-2,10
O=C(C[C@@H]1CC[C@@H]2[C@H](COC[C@H](O)CN2C(=O)Nc2ccc(F)cc2)O1)NC1Cc2ccccc2C1,3,x,-14,2,8
CC(=O)N(C)C[C@@H]1Oc2ccc(N(C)C)cc2C(=O)N(C)C[C@@H]1C,x,x,11,x,x
COC(=O)C[C@@H]1C[C@H]2c3cc(NC(=O)Cc4ccncc4)ccc3O[C@H]2[C@@H](CO)O1,0,x,-9,2,12
C[C@@H]1CCCCO[C@@H](CN(C)C(=O)Nc2ccc(F)cc2)[C@H](C)CN([C@@H](C)CO)C(=O)c2cc(NS(=O)(=O)c3ccc(F)cc3)ccc2O1,x,x,13,x,x
CCc1noc(C)c1C(=O)NNC(=O)COc1ccc(C)cc1,2,-3,10,15*,-29
CC/C=C\C/C=C\C/C=C\CCCCCCCC(=O)O,4,-2,x,17*,-8
Cc1ccc(NC2c3ncccc3C(=O)N2C2CCCCC2)cc1 (stereo not drawn),x,0,56*,x,x
c1ccc(CC[C@@H]2CC[C@@H](CCc3ccccc3)N2)cc1,-6,1,-19,x,3
COc1ccc(NC(=O)N2CC(=O)N3[C@@H](CO)[C@H](c4ccc(-c5ccccc5)cc4)[C@@H]3C2)cc1,2,x,-18,3,-10
SMILES,ERp5 inh,PDI inh,INS-1E GSIS act,SIRT5 inh,S100A4 inh HTS
C[C@@H](NC(=O)C[C@@H]1CC[C@@H]2[C@H](COC[C@@H](O)CN2Cc2cc(F)ccc2F)O1)c1ccccc1,0,x,-7,1,1
Cc1ccc(C)c(S(=O)(=O)Nc2ccc(C(=O)N3CCC3)cc2)c1,-6,15,43*,-2,4
[O-]/[N+](=C\c1ccc(F)cc1)c1ccccc1,x,-5,58*,x,x
O=C(CSc1ccc2nnc(-c3ccccn3)n2n1)Nc1ccccc1,-1,1,-4,0,-2
C[C@H](CO)N1C[C@H](C)[C@@H](CN(C)Cc2ccncc2)Oc2c(NC(=O)Cn3cnnn3)cccc2C1=O,x,x,6,x,x
C[C@H](CO)N1C[C@H](C)[C@@H](CN(C)Cc2ccc(C(F)(F)F)cc2)Oc2c(NS(=O)(=O)c3cn(C)cn3)cccc2C1=O,-5,x,14,x,5
COc1ccc(S(=O)(=O)N2C[C@@H](O)COC[C@H]3O[C@@H](CC(=O)NCc4ccc(Cl)c(Cl)c4)CC[C@@H]32)cc1,-2,x,-3,5,6
COC(=O)N/N=C/c1cn(Cc2ccccc2Cl)c2ccccc12,-7,-6,6,0,0
O=C(C[C@H]1CC[C@@H]2[C@H](COC[C@@H](O)CN2S(=O)(=O)c2ccc(Cl)cc2)O1)NCc1ccncn1,-1,x,3,1,-30
CCOc1ccc(Cl)cc1CNCCCSc1ncccn1,5,-7,18,7,1
COc1ccccc1-c1ccc([C@@H]2[C@@H]3CN(S(=O)(=O)c4ccc(-c5ccccc5)cc4)C[C@H]2N3)cc1,-3,x,33,21*,16
COC(=O)C(N)Cc1ccc(O)c(O)c1 (stereo not drawn),x,-5,x,x,x
O=C1NC(=S)S/C1=C/c1ccc(OC(=O)c2ccco2)cc1,0,1,8,81*,1
CCCCNC(=S)Nc1ccc2cn[nH]c2c1,6,7,10,0,-7
CN(C)C(=O)CSC1c2ccccc2C(=O)N1c1ccccc1 (stereo not drawn),-2,-1,6,-8,-4
O=C(N/N=C/c1cc(Cl)ccc1O)c1ccc(Br)cc1,x,11,41*,x,x
CCOC(=O)C1(CCOc2ccccc2)CCN(Cc2ccc(O)c(Cl)c2)CC1,0,111*,-39,-6,0
CO[C@@H]1CN(C)C(=O)c2cc(NC(=O)C3CC3)ccc2OC[C@H](C)N(CC2CCCC2)C[C@H]1C,1,x,1,6,6
CCOc1cc(OCC)nc(S(C)(=O)=O)n1,x,-7,49*,x,x
CC(C)CC1C(=O)N(Cc2cn(Cc3ccco3)nn2)CCS(=O)(=O)N1Cc1ccc(-c2ccc(F)cc2)cc1 (stereo not drawn),7,-2,-8,18*,-5

# Assay outcomes (PubChem BioAssay)
